From ChEMBL document CHEMBL1944568, “Synthesis and biological evaluation of benzo[d]imidazole derivatives as potential anti-cancer agents” (Bioorg Med Chem Lett, 2012)
Activity calls are given as the source filed them. The calls are words filed in the database; no cut-off is given here.

Legend:
[1] = test system: HCT-116; experiment: Cytotoxicity against human HCT116 cells after 48 hrs by MTT assay; type: functional; details: HCT-116, 48 h
[2] = test system: MCF7; experiment: Cytotoxicity against human MCF7 cells after 48 hrs by MTT assay; type: functional; details: MCF7, 48 h
[3] = test system: HCT-116; experiment: Induction of apoptosis in human HCT116 cells assessed as caspase-3 activation at GI50 after 24 hrs; type: functional, cell-based
How it was run: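 HCT-116 cells exposed for 24 h at the respective GI₅₀ or 5×GI₅₀ concentration, with a DMSO control, then assayed for caspase-3 activity. Data are mean ± s.d. of two independent experiments, and significance versus DMSO was set at p <0.05.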

[4] = test system: HCT-116; experiment: Cell cycle arrest in human HCT116 cells assessed as accumulation at G2/M phase at 5 times GI50 after 24 hrs by […]PI staining-based flow cytometry; type: functional
[5] = test system: HCT-116; experiment: Induction of apoptosis in human HCT116 cells assessed as early apoptosis cells at 5 times GI50 after 24 hrs by AnnexinV/PI staining-based flow cytometry; type: functional
How it was run: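 HCT-116 cells were treated for 24 h alongside a DMSO control, stained with annexin V/PI and analysed by flow cytometry. Early apoptotic cells were scored as AnnV+/PI−, and late apoptotic cells as AnnV+/PI+. Values are mean ± s.d.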

[6] = target: Cyclin-dependent kinase 9 (Homo sapiens) (UniProt P50750); experiment: Inhibition of CDK9-mediated phosphorylation of RNA polymerase 2 at Ser2 in human HCT116 cells after 24 hrs by Western blot analysis; type: cell-based; details: HCT-116
How it was run: (§1)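 Western blot of HCT-116 cells after 24 h treatment across a concentration series, probing RNAPII CTD pSer-2 with β-actin as the internal loading control.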

[7] = target: CDK9/cyclin T1 (Homo sapiens, UniProt P50750); experiment: Inhibition of CDK9/CyclinT1; type: protein-complex assay
[8] = target: Cyclin-dependent kinase 2/cyclin A (Homo sapiens) (UniProt P24941+P20248+P78396); experiment: Inhibition of CDK2/Cyclin A; type: protein-complex assay
[9] = test system: HCT-116; experiment: Cell cycle arrest in human HCT116 cells at 5 times GI50 after 24 hrs by AnnexinV/PI staining-based flow cytometry; type: functional
[10] = target: Cyclin-dependent kinase 9 (Homo sapiens) (UniProt P50750); experiment: Inhibition of CDK9-mediated phosphorylation of RNA polymerase 2 at Ser2 in human HCT116 cells at GI50 after 24 hrs by Western blot analysis; type: cell-based; details: HCT-116; how it was run: as §1
[11] = target: Cyclin-dependent kinase 9 (Homo sapiens) (UniProt P50750); experiment: Inhibition of CDK9 in human HCT116 cells assessed as reduction in Mcl-1 protein level at GI50 after 24 hrs by Western blot analysis; type: cell-based; details: HCT-116
[12] = target: Cyclin-dependent kinase 9 (Homo sapiens) (UniProt P50750); experiment: Inhibition of CDK9 in human HCT116 cells assessed as reduction in MDM2 protein level at GI50 after 24 hrs by Western blot analysis; type: cell-based; details: HCT-116
[13] = test system: HCT-116; experiment: Ratio of DRB GI50 to compound GI50 for human HCT116 cells; type: functional
[14] = test system: MCF7; experiment: Ratio of DRB GI50 to compound GI50 for human MCF7 cells; type: functional
[15] = test system: HCT-116; experiment: Induction of apoptosis in human HCT116 cells assessed as at 5 times GI50 after 24 hrs by AnnexinV/PI staining-based flow cytometry

Cyclin-dependent kinase 9 (Homo sapiens), sequence (P50750 whole entry): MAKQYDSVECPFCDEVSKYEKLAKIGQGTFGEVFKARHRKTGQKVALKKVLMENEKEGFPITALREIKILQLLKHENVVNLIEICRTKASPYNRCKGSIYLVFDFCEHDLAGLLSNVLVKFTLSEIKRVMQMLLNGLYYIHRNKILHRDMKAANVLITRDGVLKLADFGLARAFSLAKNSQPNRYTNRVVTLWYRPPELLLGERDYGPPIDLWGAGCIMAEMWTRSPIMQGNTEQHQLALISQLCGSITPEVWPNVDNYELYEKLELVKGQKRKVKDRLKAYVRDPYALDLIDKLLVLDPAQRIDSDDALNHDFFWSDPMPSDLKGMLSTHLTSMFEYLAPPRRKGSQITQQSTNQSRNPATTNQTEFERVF
CDK9/cyclin T1, sequence (O60563 whole entry): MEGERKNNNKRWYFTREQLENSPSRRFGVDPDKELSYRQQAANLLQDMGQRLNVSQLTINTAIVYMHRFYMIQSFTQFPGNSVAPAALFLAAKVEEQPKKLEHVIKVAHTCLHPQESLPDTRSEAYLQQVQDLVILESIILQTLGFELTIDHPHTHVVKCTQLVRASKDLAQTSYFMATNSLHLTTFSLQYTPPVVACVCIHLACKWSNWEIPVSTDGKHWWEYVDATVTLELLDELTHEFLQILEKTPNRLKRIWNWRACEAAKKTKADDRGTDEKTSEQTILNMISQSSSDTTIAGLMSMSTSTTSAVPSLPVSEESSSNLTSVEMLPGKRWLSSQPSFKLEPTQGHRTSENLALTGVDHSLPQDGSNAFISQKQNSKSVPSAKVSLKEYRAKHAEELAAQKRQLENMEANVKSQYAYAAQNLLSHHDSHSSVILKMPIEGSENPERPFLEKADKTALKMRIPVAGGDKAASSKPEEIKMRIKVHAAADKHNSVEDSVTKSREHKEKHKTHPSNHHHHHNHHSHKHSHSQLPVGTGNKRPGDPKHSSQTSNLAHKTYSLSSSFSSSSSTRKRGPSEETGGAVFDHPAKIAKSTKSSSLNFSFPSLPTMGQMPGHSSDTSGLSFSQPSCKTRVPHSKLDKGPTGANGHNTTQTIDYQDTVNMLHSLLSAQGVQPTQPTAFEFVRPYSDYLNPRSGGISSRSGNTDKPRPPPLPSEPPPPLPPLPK
CDK9/cyclin T1, sequence (P50750 whole entry): as the sequence (P50750 whole entry) above

SMILES | GI50 [1] [µM] | GI50 [2] [µM] | other results
O=[N+]([O-])c1ccccc1Cn1c(C(F)(F)F)nc2cc(Cl)c(Cl)cc21 | 5.9 | 1.5 | –
Cc1cc2nc(C(F)(F)F)[nH]c2cc1C | 56 | 17 | –
CCc1nc2cc(Cl)c(Cl)cc2n1C1CCCC1 | 38 | 52 | –
FC(F)(F)c1nc2cc(Cl)c(Cl)cc2n1Cc1ccccc1 | 8.6 | 8.7 | –
Clc1cc2nc(-c3ccccc3Cl)[nH]c2cc1Cl | 23 | 22 | –
Cc1cc2nc[nH]c2cc1C [DIMEDAZOL] | 51 | 20 | –
Clc1cc2nc[nH]c2cc1Cl | 66 | 73 | –
FC(F)(F)c1nc2cc(Cl)c(Cl)cc2n1C1CCCC1 | 22 | 21 | –
COc1cc2ncn([C@@H]3O[C@H](CO)[C@@H](O)[C@H]3O)c2cc1OC | > 100 | > 100 | –
OC[C@H]1O[C@@H](n2cnc3cc(Cl)c(Cl)cc32)[C@H](O)[C@@H]1O [DICHLORORIBOBENZIMIDAZOLE] | 25 | 36 | Activity [3]: Active; Activity [4]: Active; Activity [5]: 20%
CCc1nc2cc(Cl)c(Cl)cc2[nH]1 | 46 | 48 | –
O=[N+]([O-])c1ccc(Cn2c(C(F)(F)F)nc3cc(Cl)c(Cl)cc32)cc1 | 81.6 | 97.3 | –
Cc1nc2cc(Cl)c(Cl)cc2[nH]1 | 51 | 28 | –
Cc1nc2cc(Cl)c(Cl)cc2n1C1CCCC1 | 13 | 40 | inhibition [6]: Dose-dependent effect; Ki [7]: 1.51 µM; inhibition [8]: inactive; Activity [3]: Active; Activity [9]: inactive; inhibition [10]: Active; inhibition [11]: Active; inhibition [12]: Active; Activity [5]: >17%
CCn1c(C(F)(F)F)nc2cc(Cl)c(Cl)cc21 | 95.3 | 72.9 | –
FC(F)(F)c1ccc(Cn2c(C(F)(F)F)nc3cc(Cl)c(Cl)cc32)cc1 | 19 | 17 | –
OC[C@H]1O[C@@H](n2cnc3cc(F)c(F)cc32)[C@H](O)[C@@H]1O | 67 | 57.9 | –

SMILES | GI50 [1] [µM] | GI50 [2] [µM] | other results
Nc1ccccc1Cn1c(C(F)(F)F)nc2cc(Cl)c(Cl)cc21 | 26.1 | 55.6 | –
Cn1c(C(F)(F)F)nc2cc(Cl)c(Cl)cc21 | 56 | 39 | –
CCc1nc2ccccc2n1[C@@H]1O[C@H](CO)[C@@H](O)[C@H]1O | 70.6 | 71.3 | –
FC(F)(F)c1nc2cc(Cl)c(Cl)cc2[nH]1 | 7 | 6 | RatioGI50 [13]: 3.5; RatioGI50 [14]: 6
CC(C)c1nc2cc(Cl)c(Cl)cc2[nH]1 | 52 | 57 | –
CC(C)n1c(C(F)(F)F)nc2cc(Cl)c(Cl)cc21 | 81.9 | 70.5 | –
C[S+]([O-])c1nc2cc(Cl)c(Cl)cc2n1C1CCCC1 (stereo not drawn) | 0.5 | 0.5 | Ki [7]: > 5 µM; Activity [3]: Active; Activity [9]: inactive; Activity [15]: <7%
O=[N+]([O-])c1cccc(Cn2c(C(F)(F)F)nc3cc(Cl)c(Cl)cc32)c1 | 22.8 | 60 | –
CS(=O)(=O)c1nc2cc(Cl)c(Cl)cc2n1C1CCCC1 | 0.6 | 0.6 | Ki [7]: > 5 µM; Activity [3]: Active; Activity [9]: inactive; Activity [15]: <7%
CC(C)c1nc2cc(Cl)c(Cl)cc2n1C1CCCC1 | 9 | 43 | Ki [7]: 3.33 µM; inhibition [8]: inactive
FC(F)(F)c1cccc(Cn2c(C(F)(F)F)nc3cc(Cl)c(Cl)cc32)c1 | 50.5 | 68 | –
FC(F)(F)c1nc2cc(Cl)c(Cl)cc2n1CC1CC1 | 61.3 | 60.2 | –
Nc1cccc(Cn2c(C(F)(F)F)nc3cc(Cl)c(Cl)cc32)c1 | 22.6 | 77.5 | –
Fc1ccccc1-c1nc2cc(Cl)c(Cl)cc2[nH]1 | 56.5 | 47.5 | –
CSc1nc2cc(Cl)c(Cl)cc2n1C1CCCC1 | 2.9 | 3.9 | Ki [7]: > 5 µM
C=CCn1c(C(F)(F)F)nc2cc(Cl)c(Cl)cc21 | 89.2 | 87 | –
Clc1cc2ncn(C3CCCC3)c2cc1Cl | 37 | 42 | –
